ChEMBL document CHEMBL1131239, “Orally active benzamide antipsychotic agents with affinity for dopamine D2, serotonin 5-HT1A, and adrenergic alpha1 receptors” (J Med Chem, 1998)
pKi: −log10 of the molar value. Values belong to the molecule of their own block, whether it stands above or below them.

What was measured:
Rattus norvegicus [1] = assay: Percent catalepsy in male Spargue-Dawley rat at pretreatment time 60 mins and when administered ip at dose 50 mg/kg; assay type: functional; conditions: route intraperitoneal
In short: (§1)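 Catalepsy in rats, groups of five per drug treatment, scored blind to drug and dose. Each session included a saline or vehicle negative control and a haloperidol 2 mg/kg positive control. Deaths during the experiment were recorded in the catalepsy column as number dead out of five.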

Rattus norvegicus [2] = assay: compound was tested for antipsychotic activity by conditioned avoidance response(CAR) assay in rats with a pretreatment period of 30 min upon intra peritoneal administration at a concentration of 5 mg/kg.; assay type: functional
In short: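 Rat conditioned avoidance test modified from Martin et al. Trained rats (N = 4) were run in 1-h sessions on two consecutive days. Fed animals had food and water until placed in the test chambers. Dosing was ip with 30 min pretreatment, and activity was expressed as percent inhibition at the stated dose.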

[3] = biological target: T1, 5-hydroxytryptamine receptor 1A (Rattus norvegicus, UniProt P19327); assay: Compound was evaluated for its binding affinity against 5-hydroxytryptamine 1A receptor from rat cerebral cortex; assay type: tissue-based
T1 sequence (P19327 whole entry): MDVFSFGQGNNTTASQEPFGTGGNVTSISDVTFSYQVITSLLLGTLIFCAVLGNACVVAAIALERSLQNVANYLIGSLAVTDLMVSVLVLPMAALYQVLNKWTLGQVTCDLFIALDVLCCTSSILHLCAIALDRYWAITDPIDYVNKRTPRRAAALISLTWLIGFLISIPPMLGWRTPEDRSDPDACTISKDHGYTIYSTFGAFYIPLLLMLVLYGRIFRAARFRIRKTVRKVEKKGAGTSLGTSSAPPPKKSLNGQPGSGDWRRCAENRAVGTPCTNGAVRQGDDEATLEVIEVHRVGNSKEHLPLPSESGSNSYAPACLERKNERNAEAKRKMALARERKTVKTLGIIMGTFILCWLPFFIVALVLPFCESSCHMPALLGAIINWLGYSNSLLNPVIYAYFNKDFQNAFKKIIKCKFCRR

Rattus norvegicus [4] = assay: compound was tested for antipsychotic activity by conditioned avoidance response(CAR) assay in rats with a pretreatment period of 30 min upon peroral administration at a concentration of 20 mg/kg.; assay type: functional; conditions: route oral
In short: (§2)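 Trained rats (N = 4) were run in 1-h sessions on two consecutive days, with the experimenter blind to drug and dose. Fed rats had food and water until placed in the test chambers. Fasted rats had no food overnight before the experiment.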

[5] = biological target: T2, Adrenergic receptor alpha-1 (Rattus norvegicus, UniProt P15823+P23944+P43140); assay: Binding affinity against Alpha-1 adrenergic receptor from rat cerebral cortex; assay type: tissue-based
T2 sequence (P15823 whole entry): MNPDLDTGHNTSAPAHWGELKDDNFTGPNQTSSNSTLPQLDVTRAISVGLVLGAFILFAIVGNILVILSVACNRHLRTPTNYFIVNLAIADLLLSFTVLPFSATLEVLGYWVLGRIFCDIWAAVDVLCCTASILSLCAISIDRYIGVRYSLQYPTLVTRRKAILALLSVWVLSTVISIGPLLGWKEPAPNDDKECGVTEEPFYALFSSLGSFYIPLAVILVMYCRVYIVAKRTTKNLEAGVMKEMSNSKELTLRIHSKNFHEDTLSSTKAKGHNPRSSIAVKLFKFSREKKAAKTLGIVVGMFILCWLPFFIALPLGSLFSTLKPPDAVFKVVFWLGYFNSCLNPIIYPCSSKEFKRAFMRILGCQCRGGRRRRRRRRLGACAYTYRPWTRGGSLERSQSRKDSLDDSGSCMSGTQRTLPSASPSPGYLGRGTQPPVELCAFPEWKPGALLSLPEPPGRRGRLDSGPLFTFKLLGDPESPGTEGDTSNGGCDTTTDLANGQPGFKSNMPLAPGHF
T2 sequence (P23944 whole entry): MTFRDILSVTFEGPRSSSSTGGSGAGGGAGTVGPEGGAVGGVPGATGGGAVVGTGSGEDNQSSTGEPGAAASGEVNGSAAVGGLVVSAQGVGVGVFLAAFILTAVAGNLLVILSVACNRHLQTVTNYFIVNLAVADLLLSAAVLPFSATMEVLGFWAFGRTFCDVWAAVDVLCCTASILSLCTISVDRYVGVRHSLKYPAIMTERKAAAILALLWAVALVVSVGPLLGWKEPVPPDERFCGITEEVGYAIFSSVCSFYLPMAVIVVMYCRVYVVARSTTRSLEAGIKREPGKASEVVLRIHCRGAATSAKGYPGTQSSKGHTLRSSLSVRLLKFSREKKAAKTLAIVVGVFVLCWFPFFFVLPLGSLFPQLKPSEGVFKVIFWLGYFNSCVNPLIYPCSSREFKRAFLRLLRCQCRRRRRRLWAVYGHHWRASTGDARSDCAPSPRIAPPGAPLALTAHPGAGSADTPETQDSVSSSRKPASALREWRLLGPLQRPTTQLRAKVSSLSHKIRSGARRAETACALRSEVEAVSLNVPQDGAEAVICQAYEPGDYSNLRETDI
T2 sequence (P43140 whole entry): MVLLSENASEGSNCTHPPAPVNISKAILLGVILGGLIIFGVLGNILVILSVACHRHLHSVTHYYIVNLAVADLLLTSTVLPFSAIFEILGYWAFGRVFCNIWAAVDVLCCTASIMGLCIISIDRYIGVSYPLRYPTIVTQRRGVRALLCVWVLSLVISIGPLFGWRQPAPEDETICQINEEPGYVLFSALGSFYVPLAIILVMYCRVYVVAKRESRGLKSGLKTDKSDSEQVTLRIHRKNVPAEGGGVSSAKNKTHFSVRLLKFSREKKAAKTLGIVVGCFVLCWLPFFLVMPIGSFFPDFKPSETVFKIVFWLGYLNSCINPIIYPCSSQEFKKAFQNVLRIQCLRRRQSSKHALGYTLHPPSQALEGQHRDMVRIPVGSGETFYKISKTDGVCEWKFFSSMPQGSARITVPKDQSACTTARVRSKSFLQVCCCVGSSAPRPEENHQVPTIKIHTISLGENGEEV

Rattus norvegicus [6] = assay: compound was tested for antipsychotic activity by conditioned avoidance response(CAR) assay in rats with a pretreatment period of 30 min upon intra peritoneal administration at a concentration of 1 mg/kg.; assay type: functional; in short: as §2
Rattus norvegicus [7] = assay: compound was tested for antipsychotic activity by conditioned avoidance response(CAR) assay in rats with a pretreatment period of 30 min upon intra peritoneal administration at a concentration of 5 mg/kg; assay type: functional; in short: as §2
Rattus norvegicus [8] = assay: Percent catalepsy in male Spargue-Dawley rat at pretreatment time 240 mins and when administered ip at dose 50 mg/kg (4/5L denotes that four rats out of five died during the course of experiment); assay type: functional; conditions: route intraperitoneal
In short: (§3)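 Catalepsy scored in groups of five rats per drug treatment, with the experimenter blind to drug and dose, in a quiet room. Each session included two control groups: saline (or vehicle) as negative control and haloperidol 2 mg/kg as positive control. Deaths during the experiment were recorded as lethality (e.g., 3/5L) in place of percent catalepsy.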

Rattus norvegicus [9] = assay: compound was tested for antipsychotic activity by conditioned avoidance response(CAR) assay in rats with a pretreatment period of 30 min upon intra peritoneal administration at a concentration of 13.4 mg/kg.; assay type: functional; in short: as §2
Rattus norvegicus [10] = assay: Percent catalepsy in male Spargue-Dawley rat at pretreatment time 60 mins and when administered ip at dose 50 mg/kg (3/5L denotes that three rats out of five died during the course of experiment); assay type: functional; conditions: route intraperitoneal; in short: as §3
Rattus norvegicus [11] = assay: compound was tested for antipsychotic activity by conditioned avoidance response(CAR) assay in rats with a pretreatment period of 30 min upon intra peritoneal administration at a concentration of 7.5 mg/kg.; assay type: functional; in short: as §2
Rattus norvegicus [12] = assay: Percent catalepsy in male Spargue-Dawley rat at pretreatment time 60 mins and administered ip at dose 50 mg/kg; assay type: functional; conditions: route intraperitoneal; in short: as §1
Rattus norvegicus [13] = assay: compound was tested for antipsychotic activity by conditioned avoidance response(CAR) assay in rats with a pretreatment period of 30 min upon intra peritoneal administration.; assay type: functional; in short: as §2
[14] = biological target: T2, Adrenergic receptor alpha-1; assay: Compound was evaluated for its binding affinity with Alpha-1 adrenergic receptor using membranes prepared from rat cerebral cortex; assay type: tissue-based
[15] = biological target: T1, 5-hydroxytryptamine receptor 1A; assay: Compound was evaluated for its binding affinity with 5-hydroxytryptamine 1A receptor using membranes prepared from rat cerebral cortex; assay type: tissue-based
In short: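 Membranes from male Wistar rat cerebral cortex: homogenized in HEPES-buffered 0.3 M sucrose, P2 pellet incubated 30 min at 25 °C, resuspended in 3 mM phosphate buffer pH 7.5. Labeled with 3 nM [3H]-8-OH-DPAT for 20 min at 25 °C. Nonspecific binding defined with 1 μM serotonin.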

Rattus norvegicus [16] = assay: compound was tested for antipsychotic activity by conditioned avoidance response(CAR) assay in rats with a pretreatment period of 30 min upon intra peritoneal administration at a concentration of 15 mg/kg; assay type: functional; in short: as §2
Rattus norvegicus [17] = assay: compound was tested for antipsychotic activity by conditioned avoidance response(CAR) assay in rats with a pretreatment period of 30 min upon intra peritoneal administration at a concentration of 15 mg/kg.; assay type: functional
Rattus norvegicus [18] = assay: compound was tested for antipsychotic activity by conditioned avoidance response(CAR) assay in rats with a pretreatment period of 60 min upon peroral administration at a concentration of 10 mg/kg.; assay type: functional; conditions: route oral; in short: as §2

pKi [3]: 9.47
Ki [5]: 21 nM
Compound: O=C(c1cccc(CN2CCN(C3COc4ccccc4O3)CC2)c1)N1CCCCC1 (stereo not given)
Catalepsy (Rattus norvegicus [1]): 29%
inhibition in vivo at 5 mg/kg (Rattus norvegicus [2]): -93.8%
inhibition in vivo at 20 mg/kg (Rattus norvegicus [4]): -68.2%
inhibition in vivo at 1 mg/kg (Rattus norvegicus [6]): -2.6%

Ki [5]: 6.7 nM
Compound: CC(C)Oc1ccccc1N1CCN(Cc2cccc(S(=O)(=O)N3CCCCC3)c2)CC1
inhibition in vivo at 5 mg/kg (Rattus norvegicus [7]): -6.7%

Compound: CC(C)Oc1ccccc1N1CCN(Cc2cccc(C(=O)N3CCCC3)c2)CC1
Catalepsy (Rattus norvegicus [8]): 0%
inhibition in vivo at 13.4 mg/kg (Rattus norvegicus [9]): -79.4%
pKi [3]: 8.44
Catalepsy (Rattus norvegicus [10]): 0%
inhibition in vivo at 7.5 mg/kg (Rattus norvegicus [11]): -98.3%
Ki [5]: 1.9 nM
inhibition in vivo at 1 mg/kg (Rattus norvegicus [6]): -44.8%

pKi [3]: 9.15
Ki [5]: 8.2 nM
Compound: CCOc1ccccc1N1CCN(Cc2cccc(C(=O)N3CCCCCC3)c2)CC1
Catalepsy (Rattus norvegicus [12]): 47.5%
ED50 (Rattus norvegicus [13]): 1.26 mg/kg

Ki [14]: 2.7 nM
pKi [15]: 8.60
Compound: O=C(c1cccc(CN2CCN(c3nsc4ccccc34)CC2)c1)N1CCCCC1
Catalepsy (Rattus norvegicus [1]): 74%
inhibition in vivo at 5 mg/kg (Rattus norvegicus [2]): -89.6%

Ki [5]: > 1000 nM
Compound: O=C(c1cccc(CN2CCNCC2)c1)N1CCCCC1
inhibition in vivo at 15 mg/kg (Rattus norvegicus [16]): -30.2%

pKi [3]: 8.47
Ki [5]: 1.7 nM
Compound: CC(C)Oc1ccccc1N1CCN(Cc2cccc(C(=O)N3CCc4ccccc43)c2)CC1
inhibition in vivo at 15 mg/kg (Rattus norvegicus [17]): -95.8%
inhibition in vivo at 10 mg/kg (Rattus norvegicus [18]): -1.4%
inhibition in vivo at 1 mg/kg (Rattus norvegicus [6]): -1.6%
